# Source: ChEMBL document CHEMBL1795235, “Quercetin diacylglycoside analogues showing dual inhibition of DNA gyrase and topoisomerase IV as novel antibacterial agents” (J Med Chem, 2011)
# How the values were obtained:
# Pseudomonas aeruginosa = assay: Antibacterial activity against Pseudomonas aeruginosa PAO1 after 24 hrs by microdilution method; assay type: functional; conditions: PAO1, 24 h
# In short: (§1)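 Broth microdilution in Mueller-Hinton broth with 0.85% NaCl, inoculum about 10^5 CFU per 100 μL. Compounds diluted from 25.6 mg/mL stocks in water to 2-fold series, final 0.062–128 μg/mL. […] Three independent determinations.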
# Enterococcus [1] = assay: Antibacterial activity against vancomycin resistant Enterococcus NCTC 12201 after 24 hrs by microdilution method; assay type: functional; conditions: NCTC 12201, 24 h
# In short: (§2)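 Broth microdilution in Mueller-Hinton broth with 0.85% NaCl, inoculum about 10^5 CFU per 100 μL. Compounds were diluted in water from 25.6 mg/mL stocks to final 2-fold series of 0.062–128 μg/mL. Plates were incubated 24 h at 35 °C. MIC was the lowest concentration at which all triplicate wells were clear, from three independent determinations.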
# Staphylococcus aureus [2] = assay: Antibacterial activity against methicillin-resistant Staphylococcus aureus N315 after 24 hrs by microdilution method; assay type: functional; conditions: N315, 24 h; in short: as §2
# Staphylococcus aureus [3] = assay: Antibacterial activity against methicillin-resistant Staphylococcus aureus OM481 after 24 hrs by microdilution method; assay type: functional; conditions: OM481, 24 h; in short: as §2
# Staphylococcus aureus [4] = assay: Antibacterial activity against methicillin-resistant Staphylococcus aureus COL after 24 hrs by microdilution method; assay type: functional; in short: as §2
# Streptococcus pneumoniae = assay: Antibacterial activity against Streptococcus pneumoniae R6 after 24 hrs by microdilution method; assay type: functional; conditions: R6, 24 h; in short: as §1
# Staphylococcus aureus [5] = assay: Antibacterial activity against vancomycin-intermediate Staphylococcus aureus Mu50 after 24 hrs by microdilution method; assay type: functional; conditions: Mu50, 24 h; in short: as §2
# Staphylococcus aureus [6] = assay: Antibacterial activity against methicillin-susceptible Staphylococcus aureus 209P after 24 hrs by microdilution method; assay type: functional; in short: as §2
# Staphylococcus aureus [7] = assay: Antibacterial activity against methicillin-resistant Staphylococcus aureus OM584 after 24 hrs by microdilution method; assay type: functional; conditions: OM584, 24 h; in short: as §2
# Enterococcus [8] = assay: Antibacterial activity against vancomycin resistant Enterococcus FN-1 after 24 hrs by microdilution method; assay type: functional; conditions: FN-1, 24 h; in short: as §2
# Escherichia coli = assay: Antibacterial activity against Escherichia coli K-12 after 24 hrs by microdilution method; assay type: functional; conditions: K-12, 24 h; in short: as §1
# Enterococcus [9] = assay: Ratio MIC for vancomycin to compound for vancomycin-resistant Enterococcus FN-1; assay type: functional
# [10] = Inhibition of Escherichia coli DNA topoisomerase 4 subunit ParC/DNA topoisomerase 4 subunit ParE-mediated decatenation of kDNA by densitometry
# In short: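 Purchased E. coli topoIV kit enzyme, one unit with 200 ng kDNA, 37 °C, 30 min. Buffer: 50 mM HEPES-KOH pH 7.6, 5 mM magnesium acetate, 100 mM potassium glutamate, 10 mM DTT, 1 mM ATP, 40% glycerol. Gel on 1.0% agarose in TAE. IC50 of decatenation from densitometry by interpolation equation, at least three determinations.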
# [11] = Inhibition of Staphylococcus aureus DNA Topoisomerase 4-mediated decatenation of kDNA after 30 mins by densitometry
# In short: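 Purchased S. aureus topoIV, one unit with 200 ng kDNA, 37 °C, 30 min. Products resolved on 1.0% agarose in TAE. IC50 of decatenation from densitometry by interpolation equation, at least three determinations.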
# [12] = Inhibition of Escherichia coli DNA gyrase assessed as inhibition of pBR322 supercoiling by densitometry
# In short: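 One unit of E. coli gyrase with 0.5 μg relaxed pBR322 DNA, 37 °C, 30 min. Stopped with sucrose/EDTA dye, run on 1.0% agarose in TAE. IC50 from densitometry via log-interpolation equation.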
Compound,MIC (Pseudomonas aeruginosa) [µg/mL],MIC (Enterococcus [1]) [µg/mL],MIC (Staphylococcus aureus [2]) [µg/mL],MIC (Staphylococcus aureus [3]) [µg/mL],MIC (Staphylococcus aureus [4]) [µg/mL],MIC (Streptococcus pneumoniae) [µg/mL],MIC (Staphylococcus aureus [5]) [µg/mL],MIC (Staphylococcus aureus [6]) [µg/mL],MIC (Staphylococcus aureus [7]) [µg/mL],MIC (Enterococcus [8]) [µg/mL],MIC (Escherichia coli) [µg/mL],Ratio (Enterococcus [9]),IC50 [10] [nM],IC50 [11] [nM],IC50 [12] [nM]
CC(=O)OC[C@H]1O[C@@H](Oc2cc(O)c3c(=O)c(O[C@@H]4O[C@H](COC(C)=O)[C@H](OC(C)=O)[C@H](OC(C)=O)[C@H]4OC(C)=O)c(-c4ccc(O)c(O)c4)oc3c2)[C@H](OC(C)=O)[C@@H](OC(C)=O)[C@H]1OC(C)=O,> 128,64,128,128,> 128,128,128,128,128,64,> 128,2,–,–,–
O=C(Cc1ccc(F)cc1)OC[C@H]1O[C@@H](Oc2c(-c3ccc(O)c(O)c3)oc3cc(O)cc(O)c3c2=O)[C@H](OC(=O)Cc2ccc(F)cc2)[C@@H](O)[C@H]1O,> 128,0.5,1,1,8,1,1,1,1,0.5,> 128,–,10200,460,1050
O=C(OC[C@H]1O[C@@H](Oc2c(-c3ccc(O)c(O)c3)oc3cc(O)cc(O)c3c2=O)[C@H](OC(=O)c2ccc(F)cc2)[C@@H](O)[C@H]1O)c1ccc(F)cc1,> 128,4,8,2,8,4,2,4,2,4,> 128,–,11000,520,380
Cc1ccc(CCC(=O)OC[C@H]2O[C@@H](Oc3c(-c4ccc(O)c(O)c4)oc4cc(O)cc(O)c4c3=O)[C@H](O)[C@@H](O)[C@H]2O)cc1,> 128,32,16,16,32,32,16,16,16,32,> 128,–,12000,2570,1790
Cc1ccc(CCC(=O)Oc2cc(O)c3c(=O)c(OC(=O)CCc4ccc(C)cc4)c(-c4ccc(O)c(O)c4)oc3c2)cc1,64,64,32,32,32,32,16,64,32,64,64,2,8590,440,1660
O=C(CCCc1ccc(F)cc1)OC[C@H]1O[C@@H](Oc2c(-c3ccc(O)c(O)c3)oc3cc(O)cc(O)c3c2=O)[C@H](OC(=O)CCCc2ccc(F)cc2)[C@@H](O)[C@H]1O,> 128,8,4,2,16,4,4,4,2,8,> 128,–,10700,2940,2980
O=C(CCc1ccc(F)cc1)Oc1cc(O)c2c(=O)c(OC(=O)CCc3ccc(F)cc3)c(-c3ccc(O)c(O)c3)oc2c1,64,32,16,16,32,32,32,64,16,64,64,2,6760,290,720
